Activity calls are given as the source filed them. The calls are words filed in the database; no cut-off is given here.
Tests used:
[1] = tested on: MDA-MB-435; assay: Cytotoxicity against human MDA-MB-435 cells assessed as growth inhibition after 72 hrs by MTT assay; format: functional, cell-based
Outline: (§1)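 MTT assay: cells treated in triplicate with a range of concentrations for 72 h at 37 °C, 5% CO2. Medium replaced, MTT (5 mg/mL) added for 4 h, then SDS/isobutanol/HCl solubiliser overnight. Absorbance read at 590 nm. Inhibition calculated against control and blank wells; IC50 is concentration giving 50% growth inhibition; three independent experiments.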

[2] = tested on: LNCaP; assay: Cytotoxicity against human LNCAP cells assessed as growth inhibition after 72 hrs by MTT assay; format: functional, cell-based; outline: as §1
[3] = tested on: A549; assay: Cytotoxicity against human A549 cells assessed as growth inhibition after 72 hrs by MTT assay; format: functional, cell-based; outline: as §1
[4] = target: DNA topoisomerase 2-alpha (Homo sapiens) (UniProt P11388); assay: Inhibition of recombinant human DNA topoisomerase 2-alpha assessed as supression of kDNA decatenation at 100 uM after 30 mins by agarose gel electrophoresis
Sequence of DNA topoisomerase 2-alpha (Homo sapiens) (P11388 whole entry): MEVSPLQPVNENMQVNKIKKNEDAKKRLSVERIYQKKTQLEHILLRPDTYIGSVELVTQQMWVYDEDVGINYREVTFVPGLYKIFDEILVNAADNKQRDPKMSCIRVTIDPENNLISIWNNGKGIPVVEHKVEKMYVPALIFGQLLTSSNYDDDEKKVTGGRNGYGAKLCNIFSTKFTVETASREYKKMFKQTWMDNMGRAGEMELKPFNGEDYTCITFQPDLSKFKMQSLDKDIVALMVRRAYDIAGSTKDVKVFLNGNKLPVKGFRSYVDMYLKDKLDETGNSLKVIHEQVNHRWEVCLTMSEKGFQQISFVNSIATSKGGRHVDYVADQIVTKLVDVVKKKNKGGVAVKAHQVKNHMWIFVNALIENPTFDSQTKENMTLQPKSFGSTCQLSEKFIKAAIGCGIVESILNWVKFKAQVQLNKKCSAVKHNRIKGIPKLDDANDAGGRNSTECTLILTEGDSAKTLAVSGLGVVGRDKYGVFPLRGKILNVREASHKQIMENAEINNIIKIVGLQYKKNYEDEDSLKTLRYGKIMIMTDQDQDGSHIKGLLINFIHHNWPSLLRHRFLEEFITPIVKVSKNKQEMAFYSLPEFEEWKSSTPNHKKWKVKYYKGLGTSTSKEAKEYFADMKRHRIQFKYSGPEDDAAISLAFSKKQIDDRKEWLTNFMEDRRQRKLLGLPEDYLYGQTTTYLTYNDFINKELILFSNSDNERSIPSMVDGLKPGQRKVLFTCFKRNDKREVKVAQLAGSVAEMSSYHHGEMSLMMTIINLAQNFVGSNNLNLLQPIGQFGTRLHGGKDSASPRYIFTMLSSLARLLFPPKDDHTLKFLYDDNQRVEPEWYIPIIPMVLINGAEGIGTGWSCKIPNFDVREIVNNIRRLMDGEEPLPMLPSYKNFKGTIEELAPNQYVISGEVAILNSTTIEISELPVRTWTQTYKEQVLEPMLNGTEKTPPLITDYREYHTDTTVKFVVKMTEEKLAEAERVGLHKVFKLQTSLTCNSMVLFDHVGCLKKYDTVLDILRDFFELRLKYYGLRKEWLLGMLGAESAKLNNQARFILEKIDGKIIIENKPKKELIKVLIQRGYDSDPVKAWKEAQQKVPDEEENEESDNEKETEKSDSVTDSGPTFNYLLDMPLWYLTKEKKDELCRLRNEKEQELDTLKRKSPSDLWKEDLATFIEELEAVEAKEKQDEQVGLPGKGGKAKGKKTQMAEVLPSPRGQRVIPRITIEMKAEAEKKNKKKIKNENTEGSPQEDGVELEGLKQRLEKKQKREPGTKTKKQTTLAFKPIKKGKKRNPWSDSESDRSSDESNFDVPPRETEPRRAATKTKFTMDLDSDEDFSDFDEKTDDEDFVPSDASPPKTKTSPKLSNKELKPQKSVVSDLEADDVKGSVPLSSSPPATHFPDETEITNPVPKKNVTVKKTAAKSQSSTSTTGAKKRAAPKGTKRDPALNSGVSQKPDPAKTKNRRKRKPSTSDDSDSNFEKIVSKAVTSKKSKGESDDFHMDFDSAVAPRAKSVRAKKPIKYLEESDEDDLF
Outline: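 ATP-dependent decatenation assay: 0.20 µg kDNA with 2 units Topo IIα at 37 °C for 30 min, 20 µL. Buffer: 50 mM Tris pH 8.0, KCl, 10 mM MgCl₂, 0.5 mM ATP, 0.5 mM DTT, 30 µg/mL BSA. Stopped with 10% SDS. Agarose gel scored for kDNA versus released minicircles.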

[5] = organism: Bos taurus; assay: Inhibition of calf thymus DNA topoisomerase 1-mediated relaxation of supercoiled pBR322 DNA at 100 uM after 30 mins by Agarose gel electrophoresis
Outline: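 Relaxation assay with 0.5 µg supercoiled pBR322 and 1 unit calf thymus Topo I, 20 µL. Buffer: 10 mM Tris–HCl pH 7.9, 150 mM NaCl, 0.1% BSA, 1 mM spermidine, 5% glycerol. Incubated 37 °C for 30 min; stopped with sarcosyl stop solution. 1% agarose gel, 5 V/cm, 2 h, TAE; ethidium bromide stain (0.5 µg/mL), UV. DMSO stocks. At least duplicate.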

[6] = target: DNA topoisomerase 2-alpha (Homo sapiens) (UniProt P11388); assay: Inhibition of recombinant human DNA topoisomerase 2-alpha-mediated relaxation of supercoiled pBR322 DNA at 100 uM after 30 mins by Agarose gel electrophoresis
Outline: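 Relaxation assay with 0.5 µg supercoiled pBR322 and 1 unit recombinant human Topo IIα, 20 µL. Incubated 30 min at 30 °C; stopped with 7 mM EDTA. 1% agarose gel, 5 V/cm, 2 h, TAE; ethidium bromide stain, UV. DMSO stocks. At least duplicate.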

[7] = tested on: MDA-MB-435; assay: Induction of DNA damage in human MDA-MB-435 cells assessed as phosphorylation of p53 at Ser15 at 10 uM after 12 hrs by Western blotting analysis; format: functional, cell-based
Outline: (§2)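 Treated MDA-MB-435 cells lysed in ice-cold Tris-HCl pH 7.4 buffer with Triton, phosphatase and protease inhibitors. Lysates clarified, boiled in SDS loading buffer, run on 8-12% SDS-PAGE and blotted. Membranes blocked in 5% skim milk, probed with primary antibodies, then peroxidase secondaries with ECL detection. β-actin as loading control.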

[8] = tested on: MDA-MB-435; assay: Induction of DNA damage in human MDA-MB-435 cells assessed as phosphorylation of H2AX at Ser139 at 10 uM after 12 hrs by Western blotting analysis; format: functional, cell-based; outline: as §2
[9] = tested on: MDA-MB-435; assay: Induction of DNA damage in human MDA-MB-435 cells assessed as phosphorylation of ATM at Ser1981 at 10 uM after 12 hrs by Western blotting analysis; format: functional, cell-based; outline: as §2
[10] = tested on: Calf thymus DNA; assay: Induction of DNA intercalation activity of calf thymus DNA topoisomerase 1 assessed as unwinding of pBR322 DNA at 2 ug/ml after 30 mins by Agarose gel electrophoresis; format: nucleic-acid assay; settings: Bos taurus
Outline: (§3)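 Relaxed pBR322 made by treating supercoiled plasmid with excess Topo I (10 units), then proteinase K digestion at 37 °C, phenol-chloroform extraction and ethanol precipitation. Relaxed DNA incubated with compound at 37 °C for 30 min; stopped with gel loading buffer. Run on 1% agarose, TAE, 5 V/cm for 2 h; stained with ethidium bromide 0.5 µg/mL, viewed under UV.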

[11] = tested on: Calf thymus DNA; assay: Induction of DNA intercalation activity of calf thymus DNA topoisomerase 1 assessed as unwinding of pBR322 DNA at 100 uM after 30 mins by Agarose gel electrophoresis; format: nucleic-acid assay; settings: Bos taurus; outline: as §3
[12] = tested on: MDA-MB-435; assay: Cytotoxicity against human MDA-MB-435 cells assessed as growth inhibition at 100 uM after 72 hrs by MTT assay
[13] = tested on: Calf thymus DNA; assay: Induction of DNA intercalation activity of calf thymus DNA topoisomerase 1 assessed as unwinding of pBR322 DNA at 10 ug/ml after 30 mins by Agarose gel electrophoresis; format: nucleic-acid assay; settings: Bos taurus; outline: as §3

| SMILES | inhibition [4] | inhibition [5] | inhibition [6] | other results |
| --- | --- | --- | --- | --- |
| Oc1ccc(-c2ccc(-c3ccc(O)c(O)c3)c(O)c2O)cc1 | Active | inactive |  | growth inhibition (GI) [1]: Active; growth inhibition (GI) [2]: Active; growth inhibition (GI) [3]: Active |
| Oc1ccc(-c2cc(O)c(-c3ccc(O)c(O)c3)c(O)c2)cc1 | Active | Active |  | growth inhibition (GI) [1]: Active; growth inhibition (GI) [2]: Active; growth inhibition (GI) [3]: Active |
| COc1ccc(-c2ccc(-c3ccc(O)cc3)cc2)cc1OC | inactive | inactive | inactive |  |
| Oc1ccc(-c2ccc(-c3ccc(O)c(O)c3)c(O)c2)cc1 | Active | inactive |  | growth inhibition (GI) [1]: Active; growth inhibition (GI) [2]: Active; growth inhibition (GI) [3]: Active |
| COc1cc([C@@H]2c3cc4c(cc3[C@@H](O[C@@H]3O[C@@H]5CO[C@@H](C)O[C@H]5[C@H](O)[C@H]3O)[C@H]3COC(=O)[C@H]23)OCO4)cc(OC)c1O |  |  |  | Activity [7]: Active; Activity [8]: Active; Activity [9]: Active |
| CC[n+]1c(-c2ccccc2)c2cc(N)ccc2c2ccc(N)cc21 |  |  |  | Activity [10]: Active |
| CC[C@@]1(O)C(=O)OCc2c1cc1n(c2=O)Cc2cc3c(O)cccc3nc2-1 |  | Active |  | Activity [11]: inactive |
| COc1ccc(-c2cc(OC)c(-c3ccc(OC)c(OC)c3)c(OC)c2)cc1 | inactive | inactive | inactive | Activity [12]: inactive |
| COc1ccc(-c2ccc(-c3ccc(OC)c(OC)c3)c(OC)c2)cc1 | inactive | inactive | inactive | Activity [12]: inactive |
| COc1ccc(-c2ccc(-c3ccc(O)cc3)c(OC)c2OC)cc1OC | inactive | inactive | inactive |  |
| CC[N+](C)(CC)CCC[n+]1c(-c2ccccc2)c2cc(N)ccc2c2ccc(N)cc21 |  |  |  | Activity [13]: Active |

Reference: ChEMBL document CHEMBL2424614, “A novel p-terphenyl derivative inducing cell-cycle arrest and apoptosis in MDA-MB-435 cells through topoisomerase inhibition” (Eur J Med Chem, 2013)
